One series concerns Liver. Kind of series: Biodistribution in liver of C57BL/6 mouse xenografted with mouse B16F10 cells at 3.7 MBq, iv after 1 hr by gamma-scintillation counting analysis. The series is classed as ADME, organism-based, B16-F10. The settings on record: in vivo. The gist of the method: (§1)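 1.0 × 10^6 B16F10 cells in PBS injected subcutaneously into the right shoulder of C57BL/6 mice, grown to 0.5 cm (~10 day). Tail-vein injection of about 3.7 MBq (100 μCi) 18F probe in PBS (0.1 M, pH 7.4). Killed at 1.0 or 2.0 h p.i. (n = 4 per group). Tissues excised, weighed and gamma-counted; uptake expressed as %ID/g, mean ± SD.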

A further series relates to Heart. Kind of series: Biodistribution in heart of C57BL/6 mouse xenografted with mouse B16F10 cells at 3.7 MBq, iv after 1 hr by gamma-scintillation counting analysis. The series is classed as ADME, organism-based, B16-F10. The following applies: in vivo. The gist of the method:
as §1

Series [1] relates to Blood. Kind of series: Biodistribution in blood of C57BL/6 mouse xenografted with mouse B16F10 cells at 3.7 MBq, iv after 1 hr by gamma-scintillation counting analysis. The format is ADME, organism-based, B16-F10. The following applies: in vivo. The gist of the method: as §1
For a further series, the system named is Kidney. Kind of series: Drug uptake in kidney of C57BL/6 mouse xenografted with mouse B16F10 cells at 3.7 MBq, iv after 35 mins by PET imaging analysis. The series is classed as ADME, organism-based, B16-F10. The following applies: in vivo. In short, it runs like this: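 Dynamic small-animal PET in B16F10 tumor-bearing mice (n = 4) after tail-vein injection of ~3.7 MBq (100 μCi). Scanning began ~2.0 min post-injection and ran 35 min (6×20 s, 8×60 s, 10×150 s; 24 frames). ROI counts converted to %ID/g assuming 1 g/ml tissue density. No attenuation correction.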

Series [2] deals with Nucleic Acid. The series can be described thus: Ratio of drug uptake in tumor to muscle of C57BL/6 mouse xenografted with mouse B16F10 cells at 3.7 MBq, iv after 2 hrs by gamma-scintillation counting analysis. The format is ADME, organism-based, B16-F10. The settings on record: in vivo. The gist of the method:
(§2)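 Same subcutaneous B16F10 model and tail-vein dose of about 3.7 MBq (100 μCi), n = 4 per group. Dissection at 1 or 2 h p.i. Gamma-counter %ID/g of tumor divided by that of blood, lung, liver or muscle, given as mean ± SD.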

Series [3] concerns Nucleic Acid. Kind of series: Ratio of drug uptake in tumor to liver of C57BL/6 mouse xenografted with mouse B16F10 cells at 3.7 MBq, iv after 1 hr by gamma-scintillation counting analysis. The format is ADME, organism-based, B16-F10. The following applies: in vivo. In short, it runs like this:
as §2

Series [4] deals with Nucleic Acid. The series can be described thus: Ratio of drug uptake in tumor to blood of C57BL/6 mouse xenografted with mouse B16F10 cells at 3.7 MBq, iv after 1 hr by gamma-scintillation counting analysis. The format is ADME, organism-based, B16-F10. The following applies: tumour. In short, it runs like this:
as §2

The test system of another series is Intestine. The series can be described thus: Biodistribution in intestine of C57BL/6 mouse xenografted with mouse B16F10 cells at 3.7 MBq, iv after 2 hrs by gamma-scintillation counting analysis. The format is ADME, organism-based, B16-F10. The following applies: in vivo. In short, it runs like this: as §1
The next series deals with Brain. The series can be described thus: Biodistribution in brain of C57BL/6 mouse xenografted with mouse B16F10 cells at 3.7 MBq, iv after 2 hrs by gamma-scintillation counting analysis. The series is classed as ADME, organism-based, B16-F10. The settings on record: in vivo. In short, it runs like this: as §1
The test system of another series is Spleen. The series can be described thus: Biodistribution in spleen of C57BL/6 mouse xenografted with mouse B16F10 cells at 3.7 MBq, iv after 2 hrs by gamma-scintillation counting analysis. The series is classed as ADME, organism-based, B16-F10. The settings on record: in vivo. In short, it runs like this:
as §1

Series [5] has as its system Mus musculus. Kind of series: Biodistribution in lungs of C57BL/6 mouse xenografted with mouse B16F10 cells at 3.7 MBq, iv after 2 hrs by gamma-scintillation counting analysis. The series is classed as ADME, organism-based, Lung, B16-F10. The following applies: in vivo. The gist of the method:
as §1

Series [6] relates to Blood. Kind of series: Biodistribution in blood of C57BL/6 mouse xenografted with mouse B16F10 cells at 3.7 MBq, iv after 2 hrs by gamma-scintillation counting analysis. The series is classed as ADME, organism-based, B16-F10. The following applies: in vivo. The gist of the method: as §1
Series [7] deals with Mus musculus. The series can be described thus: Biodistribution in tumor of C57BL/6 mouse xenografted with mouse B16F10 cells at 3.7 MBq, iv after 2 hrs by gamma-scintillation counting analysis. The following applies: in vivo. The series is classed as ADME, organism-based, Neoplasm, B16-F10. The gist of the method: as §1
The next series concerns Zone of skin. Kind of series: Biodistribution in skin of C57BL/6 mouse xenografted with mouse B16F10 cells at 3.7 MBq, iv after 1 hr by gamma-scintillation counting analysis. The following applies: in vivo. The format is ADME, organism-based, B16-F10. The gist of the method: as §1

As to `CCN(CC)CCNC(=O)c1ccc([18F])cn1`, the Drug uptake in the series on Liver worked out at 4.71 % ID/g; in the series with Heart, 1.17 % ID/g; with Blood [1], 0.42 % ID/g; in the series with Kidney, 9.44 % ID/g; with Intestine it was 0.88 % ID/g; with Brain, 0.42 % ID/g. In addition, the Drug uptake is 1.13 % ID/g in the series with Spleen; 0.69 % ID/g with Mus musculus [5]; 0.19 % ID/g with Blood [6]; 16.97 % ID/g with Mus musculus [7]; 1.3 % ID/g in the series with Zone of skin. Moreover, the Ratio is reported as 36.79 in the series with Nucleic Acid [2], 3.79 in the series on Nucleic Acid [3] and 41.44 in the series on Nucleic Acid [4].

These data come from ChEMBL document CHEMBL2311435, “Development of 18F-labeled picolinamide probes for PET imaging of malignant melanoma” (J Med Chem, 2013).
